These results are taken from article PMC11370551 (bioRxiv, 2024).

Type in all cases: in vivo, mouse
For series [1], the system named is female WT Swiss mice. The series can be described thus: Safety profile and MTD in female WT Swiss mice. As to conditions: SC. The method in brief: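 A GLP-1 receptor agonist was injected subcutaneously into WT mice at 0.5 (~5 nmol), 3 (~30 nmol) or 10 mg/kg (~100 nmol) to check tolerability before the painting studies.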
The subject of series [2] is Lepob/ob obese mice. The series can be described thus: Efficacy in obese Lepob/ob mice after IP injection. The settings on record: single IP 10 mg/kg. The method in brief: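 Obese Lepob/ob mice got a single intraperitoneal 10 mg/kg injection of test compound; the other arm of the route comparison was subcutaneous. Body weight was tracked as % change from Day 0. Fasting blood glucose was measured. Insulin response was assessed 10 days post-injection.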

Series [3] has as its system female WT Swiss mice. The series can be described thus: Ip-GTT in WT Swiss mice. As to conditions: 6 days ([…]) after single SC 10 mg/kg; glucose 2 g/kg IP; naïve 21,354 ± 431. The method in brief:
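Female WT Swiss mice got a single subcutaneous injection of test compound at 10 mg/kg (~25 nmol). […] AUCs were compared by non-parametric t-tests.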

The test system of series [4] is Lepob/ob obese mice. The series can be described thus: Efficacy in obese Lepob/ob mice after SC injection. In a few lines:
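Obese Lepob/ob mice (n = 6 per compound; 3 males, 3 females) got a single subcutaneous 10 mg/kg injection. Untreated non-obese C57BL/6J mice (3 males, 3 females) gave healthy baselines. Body weight was tracked as % change from Day 0. Blood glucose was read after 6 h fasting. IP glucose tolerance: 2 g/kg after 5–6 h fast. ITT: insulin 2.5 IU/kg at 240 h, AUC0–90 min, k-ITT. Analysis: two-way ANOVA and multiparametric t-tests.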

With Semaglutide, the “dose from which hypoglycemia was observed” value with female WT Swiss mice [1] (WT mice, doses 0.5, 3, 10 mg/kg) is listed as no less than 0.5 mg/kg. The “MTD (maximum tolerated dose among the assessed range)” value in the series on female WT Swiss mice [1] (female WT Swiss mice) stood at 10 mg/kg. Besides, in the series with Lepob/ob obese mice [2], the “duration of sustained body weight loss” value is on record as “up to 7 days”. Further, the “fasting blood glucose lowering after 10 days” value with Lepob/ob obese mice [2] (240 h p.i.) is “no more efficacy”. Also, in the series with female WT Swiss mice [3], the “Ip-GTT AUC0–120min” value is recorded as 21,282 ± 795. Besides, the body weight loss result with Lepob/ob obese mice [4] (for 3 days after single SC 10 mg/kg (~170 nmol), n = 6) is “about 8.3 ± 0.5%”. Further, the “duration of significant body weight loss” value with Lepob/ob obese mice [4] (single SC 10 mg/kg) was 3 days. In addition, the “duration of blood glucose down-regulation” value with Lepob/ob obese mice [4] (single SC 10 mg/kg, both sexes combined) was “up to 10 days”.
